Experimental data taken from publication PMC3742633 (Molecular cancer therapeutics, 2013).

What was measured:
[1] = system: COLO 205; assay: NCI 60 cell line screen, Sulforhodamine B Assay; type: cell-based; conditions: Homo sapiens, COLO 205, 48 h
Outline: (§1)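 Run through the NCI-60 screening service: human cancer cell lines exposed to test compound for 48 h. Growth read as cellular protein content by sulforhodamine B staining, and GI50 derived from this.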

[2] = system: RXF 393; assay: NCI 60 cell line screen, Sulforhodamine B Assay; type: cell-based; conditions: Homo sapiens, RXF 393, 48 h
Outline: as §1

[3] = system: MDA-MB-435; assay: NCI 60 cell line screen, Sulforhodamine B Assay; type: cell-based; conditions: Homo sapiens, MDA-MB-435, 48 h
Outline: as §1

[4] = Tolerability of intraperitoneal PFK15; conditions: 25 mg/kg i.p. every three days
[5] = system: HOP-62; assay: NCI 60 cell line screen, Sulforhodamine B Assay; type: cell-based; conditions: Homo sapiens, HOP-62, 48 h
Outline: as §1

[6] = system: SF-295; assay: NCI 60 cell line screen, Sulforhodamine B Assay; type: cell-based; conditions: Homo sapiens, SF-295, 48 h
Outline: as §1

[7] = system: MCF7; assay: NCI 60 cell line screen, Sulforhodamine B Assay; type: cell-based; conditions: Homo sapiens, MCF7, 48 h
Outline: as §1

[8] = system: OVCAR-8; assay: NCI 60 cell line screen, Sulforhodamine B Assay; type: cell-based; conditions: Homo sapiens, OVCAR-8, 48 h
Outline: as §1

[9] = system: HOP-92; assay: NCI 60 cell line screen, Sulforhodamine B Assay; type: cell-based; conditions: Homo sapiens, HOP-92, 48 h
Outline: as §1

[10] = system: SF-539; assay: NCI 60 cell line screen, Sulforhodamine B Assay; type: cell-based; conditions: Homo sapiens, SF-539, 48 h
Outline: as §1

[11] = system: SK-MEL-5; assay: NCI 60 cell line screen, Sulforhodamine B Assay; type: cell-based; conditions: Homo sapiens, SK-MEL-5, 48 h
Outline: (§2)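 Run through the National Cancer Institute 60 cell line screening service on its panel of 59 human cancer lines in vitro. Cytostatic/toxic effect was read as cellular protein content (sulforhodamine B) over 48 h.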

[12] = system: ACHN; assay: NCI 60 cell line screen, Sulforhodamine B Assay; type: cell-based; conditions: Homo sapiens, 48 h
Outline: as §1

[13] = system: TK-10; assay: NCI 60 cell line screen, Sulforhodamine B Assay; type: cell-based; conditions: Homo sapiens, TK-10, 48 h
Outline: as §2

[14] = system: CCRF-CEM; assay: NCI 60 cell line screen, Sulforhodamine B Assay; type: cell-based; conditions: Homo sapiens, 48 h
Outline: as §1

[15] = system: UACC-62; assay: NCI 60 cell line screen, Sulforhodamine B Assay; type: cell-based; conditions: Homo sapiens, UACC-62, 48 h
Outline: as §2

[16] = Pharmacokinetic profile after IV administration; type: in vivo, female C57Bl/6 mice; conditions: plasma
Outline: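 Test compound was given IV to female C57Bl/6 mice, with 8 time points and 3 animals per time point. Plasma was extracted with acetonitrile and analysed by LC-MS/MS on a polar reverse-phase column with a 0.5% formic acid acetonitrile/water mobile phase. Tmax, Cmax, volume of distribution, half-life, clearance, AUCs and MRT were calculated from the concentration–time data.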

[17] = system: PC-3; assay: NCI 60 cell line screen, Sulforhodamine B Assay; type: cell-based; conditions: Homo sapiens, PC-3, 48 h
Outline: as §1

[18] = system: Jurkat T cell leukemia cells; assay: Cell viability, trypan blue exclusion; type: cell-based; conditions: Homo sapiens, 48 h, read-out: IC50 cytotoxic effects (viability)
[19] = system: CAKI-1; assay: NCI 60 cell line screen, Sulforhodamine B Assay; type: cell-based; conditions: Homo sapiens, CAKI-1, 48 h
Outline: as §1

[20] = system: KM12; assay: NCI 60 cell line screen, Sulforhodamine B Assay; type: cell-based; conditions: Homo sapiens, KM12, 48 h
Outline: as §1

[21] = system: OVCAR-5; assay: NCI 60 cell line screen, Sulforhodamine B Assay; type: cell-based; conditions: Homo sapiens, OVCAR-5, 48 h
Outline: as §1

[22] = system: NCI-H23; assay: NCI 60 cell line screen, Sulforhodamine B Assay; type: cell-based; conditions: Homo sapiens, NCI-H23, 48 h
Outline: as §1

[23] = system: 786–0; assay: NCI 60 cell line screen, Sulforhodamine B Assay; type: cell-based; conditions: Homo sapiens, 786-0, 48 h
Outline: as §1

[24] = system: NCI/ADR-RES; assay: NCI 60 cell line screen, Sulforhodamine B Assay; type: cell-based; conditions: Homo sapiens, 48 h
Outline: as §1

[25] = system: Jurkat and H522 cells; assay: F26BP measurement in cells; type: cell-based, human; conditions: three hours exposure
Outline: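 Cells plated at 1×10^5/well, 24 h in RPMI or DMEM (5% CO2, 37°C), then exposed to test compound for 3 h. Cells triturated, washed twice in PBS, dissolved in […] NaOH. F26BP measured by coupled enzyme reaction and normalized to BCA protein. Triplicate or quadruplicate; unpaired two-tailed t-test.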

[26] = system: SK-MEL-2; assay: NCI 60 cell line screen, Sulforhodamine B Assay; type: cell-based; conditions: Homo sapiens, SK-MEL-2, 48 h
Outline: as §1

[27] = system: EKVX; assay: NCI 60 cell line screen, Sulforhodamine B Assay; type: cell-based; conditions: Homo sapiens, 48 h
Outline: as §1

[28] = system: SK-MEL-28; assay: NCI 60 cell line screen, Sulforhodamine B Assay; type: cell-based; conditions: Homo sapiens, SK-MEL-28, 48 h
Outline: as §2

[29] = system: DU-145; assay: NCI 60 cell line screen, Sulforhodamine B Assay; type: cell-based; conditions: Homo sapiens, DU-145, 48 h
Outline: as §1

[30] = system: NCI-H460; assay: NCI 60 cell line screen, Sulforhodamine B Assay; type: cell-based; conditions: Homo sapiens, NCI-H460, 48 h
Outline: as §1

[31] = system: HS 578T; assay: NCI 60 cell line screen, Sulforhodamine B Assay; type: cell-based; conditions: Homo sapiens, 48 h
Outline: as §1

[32] = system: RPMI-8226; assay: NCI 60 cell line screen, Sulforhodamine B Assay; type: cell-based; conditions: Homo sapiens, RPMI-8226, 48 h
Outline: as §1

[33] = Solubility; type: physicochemical
[34] = system: T-47D; assay: NCI 60 cell line screen, Sulforhodamine B Assay; type: cell-based; conditions: Homo sapiens, T47D, 48 h
Outline: as §2

[35] = system: IGROV1; assay: NCI 60 cell line screen, Sulforhodamine B Assay; type: cell-based; conditions: Homo sapiens, IGROV-1, 48 h
Outline: as §1

[36] = system: SR; assay: NCI 60 cell line screen, Sulforhodamine B Assay; type: cell-based; conditions: Homo sapiens, 48 h
Outline: as §2

[37] = female, C57Bl/6, mouse, iv, 5 mg/kg

SMILES: O=C(C=Cc1ccc2ccccc2n1)c1ccncc1 [PFK15, 1-(4-pyridinyl)-3-(2-quinolinyl)-2-propen-1-one]
- GI50 [1]: 2.45 µM
- GI50 [2]: 1.7 µM
- GI50 [3]: 3.24 µM
- body mass loss [4]: < 10%
- end organ toxicity based on blood, urine and histological analyses [4]: no end organ toxicity
- GI50 [5]: 2.34 µM
- GI50 [6]: 13.5 µM
- GI50 [7]: 1.86 µM
- GI50 [8]: 1.82 µM
- GI50 [9]: 3.02 µM
- GI50 [10]: 2.51 µM
- GI50 [11]: 3.47 µM
- GI50 [12]: 2.04 µM
- GI50 [13]: 4.07 µM
- GI50 [14]: 3.8 µM
- GI50 [15]: 2.51 µM
- AUC0-inf ([16]; IV, C57Bl/6 mice): 1804 ng/h/mL
- Cmax [16, 37]: 3050 ng/mL
- clearance [16, 37]: 46.2 mL/min/kg
- half-life [16, 37]: 5.1 h
- GI50 [17]: 3.16 µM
- IC50 [18]: 2.42 µM
- GI50 [19]: 11.5 µM
- GI50 [20]: 1.95 µM
- GI50 [21]: 5.37 µM
- GI50 [22]: 3.16 µM
- GI50 [23]: 2 µM
- GI50 [24]: 3.89 µM
- effect on F26BP [25]: reduced
- GI50 [26]: 6.46 µM
- GI50 [27]: 12.9 µM
- GI50 [28]: 2.09 µM
- GI50 [29]: 2.24 µM
- GI50 [30]: 3.47 µM
- GI50 [31]: 20.9 µM
- GI50 [32]: 2.19 µM
- solubility [33]: limited solubility
- GI50 [34]: 3.63 µM
- GI50 [35]: 4.37 µM
- GI50 [36]: 0.23 µM
